EC50 and IC50 data for 11 molecules are collected here from BindingDB's records for doi:10.1021/jm030565g (Glaxosmithkline, 2004).

Assay [1] can be described thus: Effective concentration for lipogenesis induced by retinoid X receptor alpha in C3H10T1/2 clone 8 fibroblast cells.
Assay [2] is described as follows: Effective concentration for retinoic acid receptor alpha induced lipogenesis in C3H10T1/2 clone 8 fibroblast cells.
Assay [3] is described as follows: Effective concentration for lipogenesis induced by retinoid X receptor alpha in C3H10T1/2 clone 8 fibroblast cells; Partial agonist.
The nature of assay [4]: Inhibitory concentration for lipogenesis induced by retinoic acid receptor alpha in C3H10T1/2 clone 8 fibroblast cells.
Assay [5] addresses T1, Retinoic acid receptor RXR-alpha (Homo sapiens, UniProt P19793).
T1 sequence (P19793 whole entry): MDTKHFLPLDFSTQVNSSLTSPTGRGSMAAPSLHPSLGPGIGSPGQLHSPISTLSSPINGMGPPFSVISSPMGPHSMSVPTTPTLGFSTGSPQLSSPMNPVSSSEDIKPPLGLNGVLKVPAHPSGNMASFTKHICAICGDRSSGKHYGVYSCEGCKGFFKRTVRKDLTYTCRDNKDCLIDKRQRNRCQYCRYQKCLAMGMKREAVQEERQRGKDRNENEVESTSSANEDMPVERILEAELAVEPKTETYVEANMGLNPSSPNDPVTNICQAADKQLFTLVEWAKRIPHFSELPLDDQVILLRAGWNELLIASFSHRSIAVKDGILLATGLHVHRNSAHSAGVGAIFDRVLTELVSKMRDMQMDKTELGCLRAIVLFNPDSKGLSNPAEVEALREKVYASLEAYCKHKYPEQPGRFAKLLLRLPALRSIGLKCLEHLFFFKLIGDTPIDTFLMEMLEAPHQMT
Kind of assay: Effective concentration for lipogenesis induced by retinoid X receptor alpha in C3H10T1/2 clone 8 fibroblast cells. Summed up:
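Lipogenesis measured in C3H10T1/2 clone 8 fibroblasts as triglyceride accumulation, used as a surrogate marker of RXR activity.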

Some results are limits rather than exact numbers.

The term EC50 denotes the concentration needed to bring the measured effect to its halfway point. A lower EC50 goes with higher potency in that assay. `C/C(=C\C(=O)O)c1cc2c(o1)CCCC2c1ccc2c(c1)C(C)(C)CCC2(C)C` (stereo unspecified) gave an EC50 in assay [1] of 10 nM. That is a double-digit nanomolar value. As to `CN1Cc2oc(/C=C/C(=O)O)cc2C(c2ccc3c(c2)C(C)(C)CCC3(C)C)C1` (stereo unspecified), the figures for the EC50 in assay [2] and in assay [1] were over 10000 nM and 22 nM, respectively. Take `CC1(C)CCC(C)(C)c2cc(C3CCCc4oc(C=C5SC(O)=NC5=O)cc43)ccc21` (stereo unspecified) [5-[1-[4-(5,5,8,8-Tetramethyl-5,6,7,8-tetrahydro-naphthalen-2-yl)-4,5,6,7-tetrahydro-benzofuran-2-yl]-meth-(E)-ylidene]-thiazolidine-2,4-dione]: it took 5 nM to reach a half-maximal effect in assay [1] (EC50). Consider `Cc1cc2c(cc1C1CCCc3oc(/C=C/C(=O)O)cc31)C(C)(C)CCC2(C)C` (stereo unspecified) [(E)-3-[4-(3,5,5,8,8-Pentamethyl-5,6,7,8-tetrahydro-naphthalen-2-yl)-4,5,6,7-tetrahydro-benzofuran-2-yl]-acrylic acid], for which, in assay [1], a half-maximal effect (EC50) was put at 3000 nM. This EC50 is about 600-fold higher than that of the molecule before. The molecule `COc1cc2c(cc1C1CCCc3oc(/C=C/C(=O)O)cc31)C(C)(C)CCC2(C)C` (stereo unspecified) [(E)-3-[4-(3-Methoxy-5,5,8,8-tetramethyl-5,6,7,8-tetrahydro-naphthalen-2-yl)-4,5,6,7-tetrahydro-benzofuran-2-yl]-acrylic acid] displayed an EC50 in assay [3] of 123 nM. In general, IC50 refers to the concentration needed to halve the response being measured. Molecule `CCCOc1cc2c(cc1C1CCCc3oc(/C=C/C(=O)O)cc31)C(C)(C)CCC2(C)C` (stereo unspecified) [(E)-3-[4-(5,5,8,8-Tetramethyl-3-propoxy-5,6,7,8-tetrahydro-naphthalen-2-yl)-4,5,6,7-tetrahydro-benzofuran-2-yl]-acrylic acid] came in with a half-inhibitory concentration (IC50) in assay [4] of over 1000 nM. This molecule also returned an EC50 in assay [3] of 40 nM. `CC1(C)CCC(C)(C)c2cc(C3CCCc4sc(/C=C/C(=O)O)cc43)ccc21` (stereo unspecified) [(E)-3-[4-(5,5,8,8-Tetramethyl-5,6,7,8-tetrahydro-naphthalen-2-yl)-4,5,6,7-tetrahydro-benzo[b]thiophen-2-yl]-acrylic acid] yielded an EC50 in assay [1] of 72 nM. Regarding `CC1(C)CCC(C)(C)c2cc(C3CCCc4oc(/C=C/C(=O)O)cc43)ccc21` (stereo unspecified) [(E)-3-[4-(5,5,8,8-Tetramethyl-5,6,7,8-tetrahydro-naphthalen-2-yl)-4,5,6,7-tetrahydro-benzofuran-2-yl]-acrylic acid], the EC50 was determined as 4 nM in assay [5] and 660 nM in assay [1]. On to `CC1(C)CCC(C)(C)c2cc(C3CCCc4oc(/C=C/C(=O)O)nc43)ccc21` (stereo unspecified) [(E)-3-[4-(5,5,8,8-Tetramethyl-5,6,7,8-tetrahydro-naphthalen-2-yl)-4,5,6,7-tetrahydro-benzooxazol-2-yl]-acrylic acid], for which the figures for the EC50 in assay [2] and in assay [1] were over 10000 nM and 749 nM, respectively. `CC1(C)CCC(C)(C)c2cc(Cc3coc(/C=C/C(=O)O)c3)ccc21` [(E)-3-[4-(5,5,8,8-Tetramethyl-5,6,7,8-tetrahydro-naphthalen-2-ylmethyl)-furan-2-yl]-acrylic acid] displayed an EC50 in assay [2] of 57 nM. With `Cc1oc(/C=C/C(=O)O)cc1Cc1ccc2c(c1)C(C)(C)CCC2(C)C` [(E)-3-[5-Methyl-4-(5,5,8,8-tetramethyl-5,6,7,8-tetrahydro-naphthalen-2-ylmethyl)-furan-2-yl]-acrylic acid], the EC50 is over 1000 nM in assay [2] and 1000 nM in assay [1].
